Square brackets hold non-standard residues; d marks the D form. Peptide text beside a SMILES is read from it. * marks the point of attachment. OBzl(3,5-(CF3)2) = FC(F)(F)c1cc(CO*)cc(C(F)(F)F)c1
How the values were obtained:
Mu-type opioid receptor [1] = biological target: Mu-type opioid receptor (Cavia porcellus, UniProt P97266); assay: Agonist activity at mu opioid receptor in Hartley guinea pig ileum assessed as inhibition of electrically-stimulated muscle contraction; assay type: functional, tissue-based
How it was run: (§1)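 Isolated tissues, electrically stimulated at supramaximal voltage: guinea pig (male Hartley) ileum LMMP (1 g tension, Krebs, 0.1 Hz, 0.4 ms) and male ICR mouse vas deferens (0.5 g, Mg-free Krebs, 0.1 Hz, 2.0 ms), both at 37 °C.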

[2] = biological target: Substance-P receptor (Cavia porcellus) (UniProt P30547); assay: Antagonist activity at NK1 receptor in Hartley guinea pig isolated ileum assessed as inhibition of substance P-induced muscle contraction; assay type: functional, tissue-based
How it was run: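 Guinea pig ileum LMMP (male Hartley), 1 g tension, in oxygenated Krebs at 37 °C, with 1 μM naloxone present. Substance P dose–response curves were run with and without peptide. Responses were expressed as % of the maximal peak of the control substance P curve, and Ke was derived from these curves.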

[3] = biological target: T1, Delta-type opioid receptor (Homo sapiens, UniProt P41143); assay: Agonist activity at human delta opioid receptor expressed in HN9.10 cells assessed by [35S]GTP-gamma-S binding assay relative to control; assay type: functional, cell-based
How it was run: (§2)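 Membranes (10 μg) from transfected cells stably expressing hDOR or rMOR, in 1 mL of 50 mM HEPES pH 7.4 with 1 mM EDTA, 5 mM MgCl2, 30 μM GDP, 1 mM DTT, 100 mM NaCl, 0.1 mM PMSF, 0.1% BSA and 0.1 nM [35S]GTPγS. Peptide added at various concentrations in duplicate, 90 min at 30 °C, then filtration. Nonspecific binding defined with 10 μM GTPγS. Stimulation taken as % over basal; EC50 and Emax by nonlinear regression from two independent experiments.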

[4] = biological target: Substance-P receptor (Cavia porcellus) (UniProt P30547); assay: Agonist activity at NK1 receptor in Hartley guinea pig isolated ileum assessed as muscle contraction relative to KCl; assay type: functional, tissue-based; design: concentration or dose not given beside the values
How it was run: (§3)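 Guinea pig ileum LMMP (male Hartley) in oxygenated Krebs at 37 °C, 1 g tension, exposed to peptide at the tested antagonist concentration. Any contraction was expressed relative to the initial KCl-induced contraction of the same tissue. Testing stopped at […].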

[5] = biological target: T1, Delta-type opioid receptor; assay: Agonist activity at human delta opioid receptor expressed in HN9.10 cells assessed by [35S]GTP-gamma-S binding assay; assay type: functional, cell-based; how it was run: as §2
[6] = biological target: Mu-type opioid receptor (Cavia porcellus) (UniProt P97266); assay: Agonist activity at mu opioid receptor in Hartley guinea pig isolated ileum assessed as muscle contraction at 1 uM relative to KCl; assay type: functional, tissue-based; how it was run: as §3
[7] = Ratio of EC50 for rat mu opioid receptor to EC50 for human delta opioid receptor by [35S]GTPgammaS binding assay; assay type: functional; how it was run: as §2
[8] = Ratio of Ki for rat mu opioid receptor to Ki for human delta opioid receptor
How it was run: (§4)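 Competition binding on crude membranes (50 μg) from cells stably expressing rMOR ([3H]DAMGO, 1.0 nM) or hDOR ([3H]DPDPE, 1.0 nM). Buffer was 50 mM Tris pH 7.4 with peptidase/protease inhibitors and 1 mg/mL BSA. Ten peptide concentrations were run in duplicate for 3 h at 25 °C, with 10 μM naloxone for nonspecific binding. Separation by filtration and scintillation counting; IC50 by nonlinear regression from two experiments; Ki by Cheng–Prusoff.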

[9] = Ratio of IC50 for mu opioid receptor in GPI assay to IC50 for delta opioid receptor in MVD assay; assay type: functional; how it was run: as §1
[10] = biological target: Mu-type opioid receptor (Rattus norvegicus) (UniProt P33535); assay: Agonist activity at rat mu opioid receptor expressed in HN9.10 cells assessed by [35S]GTP-gamma-S binding assay relative to control; assay type: functional, cell-based; how it was run: as §2
Mu-type opioid receptor [11] = biological target: T2, Mu-type opioid receptor (Rattus norvegicus, UniProt P33535); assay: Agonist activity at rat mu opioid receptor expressed in HN9.10 cells assessed by [35S]GTP-gamma-S binding assay; assay type: functional, cell-based; how it was run: as §2
Mu-type opioid receptor [12] = biological target: T2, Mu-type opioid receptor; assay: Displacement of [3H]DAMGO from rat mu opioid receptor expressed in HN9.10 cells; assay type: cell-based; how it was run: as §4
[13] = biological target: T1, Delta-type opioid receptor; assay: Displacement of [3H]DPDPE from human delta opioid receptor expressed in HN9.10 cells; assay type: cell-based

T2 sequence (P33535 whole entry): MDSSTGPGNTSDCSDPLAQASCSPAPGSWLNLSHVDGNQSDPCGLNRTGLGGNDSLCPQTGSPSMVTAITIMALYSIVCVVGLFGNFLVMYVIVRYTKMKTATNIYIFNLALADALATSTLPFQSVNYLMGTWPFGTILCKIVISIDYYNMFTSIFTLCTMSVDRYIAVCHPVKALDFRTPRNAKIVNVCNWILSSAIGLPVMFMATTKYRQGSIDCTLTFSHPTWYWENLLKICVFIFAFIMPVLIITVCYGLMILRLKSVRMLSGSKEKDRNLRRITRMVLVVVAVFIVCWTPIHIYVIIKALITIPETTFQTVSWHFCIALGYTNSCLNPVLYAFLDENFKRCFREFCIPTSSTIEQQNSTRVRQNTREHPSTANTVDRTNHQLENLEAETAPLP
Chain of Mu-type opioid receptor (Rattus norvegicus) (P33535 whole entry): as above
Chain of Substance-P receptor (Cavia porcellus) (P30547 whole entry): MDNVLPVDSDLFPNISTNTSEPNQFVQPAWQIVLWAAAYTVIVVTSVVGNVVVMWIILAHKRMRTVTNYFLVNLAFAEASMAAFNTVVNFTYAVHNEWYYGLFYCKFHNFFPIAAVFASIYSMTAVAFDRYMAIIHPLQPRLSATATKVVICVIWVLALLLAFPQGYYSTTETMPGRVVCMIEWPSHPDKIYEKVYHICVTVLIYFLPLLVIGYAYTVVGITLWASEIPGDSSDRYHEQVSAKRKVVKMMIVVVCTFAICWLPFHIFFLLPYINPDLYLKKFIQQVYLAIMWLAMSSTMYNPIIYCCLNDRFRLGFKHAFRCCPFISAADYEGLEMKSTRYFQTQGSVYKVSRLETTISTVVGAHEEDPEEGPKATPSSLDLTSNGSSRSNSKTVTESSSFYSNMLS
Chain of Mu-type opioid receptor (Cavia porcellus, UniProt P97266) (P97266 whole entry): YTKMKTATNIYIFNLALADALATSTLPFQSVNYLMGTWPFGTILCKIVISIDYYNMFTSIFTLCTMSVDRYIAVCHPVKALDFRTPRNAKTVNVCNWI
Chain of Mu-type opioid receptor (Cavia porcellus) (P97266 whole entry): as above
T1 sequence (P41143 whole entry): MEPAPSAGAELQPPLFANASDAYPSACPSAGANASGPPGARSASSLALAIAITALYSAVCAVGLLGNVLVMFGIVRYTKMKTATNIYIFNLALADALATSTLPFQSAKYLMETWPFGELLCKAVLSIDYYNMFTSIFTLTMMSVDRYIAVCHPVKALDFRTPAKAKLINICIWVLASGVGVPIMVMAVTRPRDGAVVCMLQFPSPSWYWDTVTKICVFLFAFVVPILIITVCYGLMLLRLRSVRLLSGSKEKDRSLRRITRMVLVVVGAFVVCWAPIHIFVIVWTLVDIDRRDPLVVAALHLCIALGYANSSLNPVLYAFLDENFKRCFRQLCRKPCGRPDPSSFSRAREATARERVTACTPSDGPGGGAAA

SMILES	IC50 (Mu-type opioid receptor [1]) [nM]	Ke [2] [nM]	Emax [3] [%]	Activity [4] [%]	EC50 [5] [nM]	Activity [6] [%]	Ratio EC50 [7]	Ratio Ki [8]	Ratio IC50 [9]	Emax [10] [%]	EC50 (Mu-type opioid receptor [11]) [nM]	Ki (Mu-type opioid receptor [12]) [nM]	Ki [13] [nM]
CC(C)C[C@H](NC(=O)[C@@H]1CCCN1C(=O)[C@H](CC[S+](C)[O-])NC(=O)[C@H](Cc1ccccc1)NC(=O)CNC(=O)[C@@H](C)NC(=O)[C@@H](N)Cc1ccc(O)cc1)C(=O)N[C@@H](Cc1c[nH]c2ccccc12)C(=O)OCc1cc(C(F)(F)F)cc(C(F)(F)F)c1 (some centres undefined)	150	7.8	52	–	–	–	–	–	–	–	–	–	–
CC(=O)N[C@@H](Cc1c[nH]c2ccccc12)C(=O)OCc1cc(C(F)(F)F)cc(C(F)(F)F)c1	–	250	–	–	–	–	–	–	–	–	–	–	–
CCCC[C@@H](C(=O)N1CCC[C@H]1C(=O)N[C@@H](CC(C)C)C(=O)N[C@@H](Cc1c[nH]c2ccccc12)C(=O)OCc1cc(C(F)(F)F)cc(C(F)(F)F)c1)N(C)C(=O)[C@H](Cc1ccccc1)NC(=O)CNC(=O)[C@@H](C)NC(=O)[C@@H](N)Cc1ccc(O)cc1	–	4.6	290	2	360	12	–	–	–	–	–	–	–
CC(C)C[C@H](NC(=O)[C@@H]1CCCN1C(=O)[C@@H](Cc1ccccc1)NC(=O)[C@H](Cc1ccccc1)NC(=O)CNC(=O)[C@@H](C)NC(=O)[C@@H](N)Cc1ccc(O)cc1)C(=O)N[C@@H](Cc1c[nH]c2ccccc12)C(=O)OCc1cc(C(F)(F)F)cc(C(F)(F)F)c1	–	70	23	0	17	9	20	4.1	> 2.4	24	350	–	–
CC(C)C[C@H](NC(=O)[C@@H]1CCCN1C(=O)[C@H](CC(C)C)NC(=O)[C@H](Cc1ccccc1)NC(=O)CNC(=O)[C@@H](C)NC(=O)[C@@H](N)Cc1ccc(O)cc1)C(=O)N[C@@H](Cc1c[nH]c2ccccc12)C(=O)OCc1cc(C(F)(F)F)cc(C(F)(F)F)c1	340	19	43	0	–	–	3.4	4.7	3.4	45	33	23	–
CSCC[C@H](NC(=O)[C@H](Cc1ccccc1)NC(=O)CNC(=O)[C@@H](C)NC(=O)[C@@H](N)Cc1ccc(O)cc1)C(=O)N1CCC[C@H]1C(=O)N[C@@H](CC(C)C)C(=O)N[C@@H](Cc1c[nH]c2ccccc12)C(=O)OCc1cc(C(F)(F)F)cc(C(F)(F)F)c1	360	25	45	0	2.9	–	–	–	–	42	–	–	–
CC(C)C[C@@H](NC(=O)[C@H](Cc1ccccc1)NC(=O)CNC(=O)[C@@H](C)NC(=O)[C@@H](N)Cc1ccc(O)cc1)C(=O)O [DADLE]	24	–	–	–	–	–	–	–	–	–	–	–	–
CC(C)C[C@H](NC(=O)[C@@H]1CCCN1C(=O)[C@H](Cc1ccccc1)NC(=O)[C@H](Cc1ccccc1)NC(=O)CNC(=O)[C@@H](C)NC(=O)[C@@H](N)Cc1ccc(O)cc1)C(=O)N[C@@H](Cc1c[nH]c2ccccc12)C(=O)OCc1cc(C(F)(F)F)cc(C(F)(F)F)c1	–	14	39	0	21	7	2.8	1.9	> 1	36	59	–	15
CCCC[C@H](NC(=O)[C@H](Cc1ccccc1)NC(=O)CNC(=O)[C@@H](C)NC(=O)[C@@H](N)Cc1ccc(O)cc1)C(=O)N1CCC[C@H]1C(=O)N[C@@H](CC(C)C)C(=O)N[C@@H](Cc1c[nH]c2ccccc12)C(=O)OCc1cc(C(F)(F)F)cc(C(F)(F)F)c1	370	7.9	130	0	4	–	–	–	–	–	–	–	–
CC(C)C[C@H](NC(=O)[C@@H]1CCCN1C(=O)CNC(=O)[C@H](Cc1ccccc1)NC(=O)CNC(=O)[C@@H](C)NC(=O)[C@@H](N)Cc1ccc(O)cc1)C(=O)N[C@@H](Cc1c[nH]c2ccccc12)C(=O)OCc1cc(C(F)(F)F)cc(C(F)(F)F)c1 (H-Y[dA]GFGPLW-{OBzl(3,5-(CF3)2)})	380	5.4	34	0	50	–	–	–	–	36	42	–	–

— ChEMBL document CHEMBL1143706, “Design, synthesis, and biological evaluation of novel bifunctional C-terminal-modified peptides for delta/mu opioid receptor agonists and neurokinin-1 receptor antagonists” (J Med Chem, 2007)
